Compounds with a hit are over-represented: about 1.1% of the library has one in this group of screens.
FXIIa inh 1536: blocks human coagulation factor XIIa protease activity | 220,000 compounds, 0.3% hits | inhibition, % at 5 µM | purified FXIIa, Boc-QGR-AMC fluorogenic substrate, 2 h; in the data active means inhibition above about 40%;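 further: 0% = enzyme with no compound and 100% = blank without enzyme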
Target sequence (P00748 20-372 limits assumed): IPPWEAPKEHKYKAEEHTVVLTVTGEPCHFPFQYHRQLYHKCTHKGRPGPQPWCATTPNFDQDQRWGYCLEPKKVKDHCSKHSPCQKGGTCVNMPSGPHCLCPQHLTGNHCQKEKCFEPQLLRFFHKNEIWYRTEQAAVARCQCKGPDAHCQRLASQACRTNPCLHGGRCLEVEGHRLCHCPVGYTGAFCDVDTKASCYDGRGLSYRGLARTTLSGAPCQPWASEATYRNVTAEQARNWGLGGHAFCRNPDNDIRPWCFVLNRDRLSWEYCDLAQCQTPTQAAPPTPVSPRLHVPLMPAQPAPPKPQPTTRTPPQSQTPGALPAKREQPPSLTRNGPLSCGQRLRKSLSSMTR
Target sequence (P00748 373-615 limits assumed): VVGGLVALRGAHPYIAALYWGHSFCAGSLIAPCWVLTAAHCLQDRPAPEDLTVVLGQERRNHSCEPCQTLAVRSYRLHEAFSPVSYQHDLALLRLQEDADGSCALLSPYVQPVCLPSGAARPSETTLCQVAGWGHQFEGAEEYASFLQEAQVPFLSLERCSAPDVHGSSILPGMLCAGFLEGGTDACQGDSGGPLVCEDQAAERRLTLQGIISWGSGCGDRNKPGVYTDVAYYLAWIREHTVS
thrombin 1536: blocks human thrombin protease activity | P00734 | AID 1046 | inhibition, % at 5 µM | alpha-thrombin, Boc-VPR-AMC fluorogenic substrate cleavage | 220,000 compounds, 0.26% hits;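 active means inhibition at or above 40%; inactive means inhibition below 40%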;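 further: 0% = enzyme with no compound and 100% = wells without enzyme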
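Test system: human alpha-thrombin protein / Dosing: one concentration per compound, 5 µM, with 0.2% DMSO / Medium: pH 7.5 Tris-saline with Tween 20 / Benchmarks: no-compound enzyme wells and no-enzyme blanks / Read-out basis: percent inhibition of thrombin substrate cleavage / Timing: reaction at room temperature / Measured by: fluorescence, ex 355 nm, em 460 nm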
KLK5 inh: blocks human kallikrein 5 protease activity; recombinant hK5, fluorogenic AMC substrate cleavage; inhibition, % at 5 µM; 210,000 compounds, 0.59% hits; AID 873;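 active means inhibition of 40% or more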;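 further: 0% = enzyme controls without compound and 100% = no-enzyme blanks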
Furin inh: blocks human furin protease activity | P09958 | purified furin, fluorogenic substrate cleavage | inhibition, % at 20 µM or 30 µM | 220,000 compounds, 0.061% hits | AID 463115; in the data active means inhibition above about 25%
FXIa inh: inhibitors of human coagulation factor XIa | purified FXIa, Boc-Glu-Ala-Arg-AMC fluorogenic substrate | inhibition, % at 5 µM | 220,000 compounds, 0.14% hits;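 active means inhibition of at least 40%; inactive means inhibition below 40%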;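 further: fluorescence of freed AMC excited at 355 nm; 0% = enzyme without compound and 100% = no enzyme blank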
Numbers without * were called inactive; / = no result shown.

SMILES	FXIIa inh 1536	thrombin 1536	KLK5 inh	Furin inh	FXIa inh
COC(=O)CS(=O)(=O)c1ccsc1C(=O)Nc1ccc(F)cc1	8	-8	-5	-24	-2
CCCCNC(=O)C(CC)Sc1nc2sc(C(=O)OC)c(C)c2c(=O)n1N (stereo not given)	9	-4	4	-25	-4
O=C(NC(=S)Nc1ccc(S(=O)(=O)Nc2nccs2)cc1)c1ccccc1F	77*	19	10	-21	28
Cc1cccc(CS(=O)(=O)c2nnc([C@H](Cc3ccccc3)NC(=O)OC(C)(C)C)o2)c1	30	29	-7	-15	17
Cc1ccc(-c2cc(C(=O)NCc3cccnc3)no2)cc1	-1	-3	-17	25*	-12
COCCNC(=S)N1CCc2cc(OC)c(OC)cc2C1c1cccs1 (stereo not given)	1	2	-22	-6	-5
CC(C)C(NC(=O)C(Cc1ccccc1)NC(=O)OCc1ccccc1)C(=O)O (stereo not given)	24	3	21	-9	47*
COc1ccc(C2N=C(N)N=C(N)N2c2ccccc2OC)cc1OC (stereo not given)	13	2	7	-4	-2
CN(C)c1ccnc(NCc2ccccc2)c1C#N	14	-1	-9	-19	11
C=CCNc1nc(NC(C)(C)CO)nc(OCC)n1	8	-3	-4	-16	-4
O=C(NC1CCCCC1)c1ccc(S(=O)(=O)N2CCCCC2)cc1	4	-3	17	-18	4
CS(=O)(=O)n1nc(-c2cccnc2)nc1NCc1ccccc1	13	4	-1	-6	7
O=C(CSc1nc2ccccc2c(=O)[nH]1)c1cccs1	13	-6	2	-11	2
c1cncc(-c2nc3ccccc3o2)c1	-8	0	-13	-8	-8
Cc1ccc(C)c(NC(=O)Cn2nnc(C(=O)Nc3c(C)cccc3C)c2N)c1	13	5	52*	-5	-2
CCn1cc(C(=O)NCc2ccc3c(c2)OCO3)c(=O)c2cc(S(=O)(=O)N3CCOCC3)ccc21	-4	93*	-8	-7	-13
Cn1nc(C(F)(F)F)c(-c2ccccc2)c1NC(=O)CCC(=O)O	30	31	43*	-5	27
COc1ccc(C(C)(C)C)cc1NC(=O)c1ccoc1C	6	-7	-1	18	3
CC(C)c1ccc(NC(=O)C2CCCN(S(=O)(=O)c3cnc[nH]3)C2)cc1 (stereo not given)	-1	8	62*	-15	-2
COc1ccc(S(=O)(=O)CCC(=O)Nc2cc(C)ccc2OC)cc1	17	9	/	-30	1
CC(=O)Nc1cc(-c2ccccc2)nn1Cc1ccc(Cl)cc1	13	0	-5	-18	0
CCC(CC)c1nnc(NC(=O)CCN2C(=O)c3ccccc3C2=O)s1	25	27	53*	-20	4
CNC(=O)/C(C#N)=C/c1cc(C)n(-c2ccc(N3CCOCC3)cc2)c1C	2	-7	44*	-4	-9
CCc1nnc(NC(=O)CCC(=O)N2CCN(C3CCCCC3)CC2)s1	15	-1	3	-26	8
C=C(C)COc1ccc(-c2ncncc2Oc2ccc(OC)cc2)c(O)c1	20	10	43*	7	11
SMILES	FXIIa inh 1536	thrombin 1536	KLK5 inh	Furin inh	FXIa inh
Cc1cccc(OS(=O)(=O)NC(=O)OCC2CCCN3CCCCC23)c1 (stereo not given)	4	1	-13	-12	-6
Cc1c(C(=O)N2CCOCC2)sc2ncnc(N3CCc4ccccc4C3)c12	45*	2	7	-26	17
O=C(O)/C=C/c1ccc(-n2ccnc2)cc1	9	0	-9	-13	5
Cc1nn(C)c(=S)n1-c1ccc(Cl)cc1	31	1	44*	-6	28
CCCn1c2c(c(O)c(C(=O)Nc3nccs3)c1=O)CCCC2	15	101*	33	-18	-4
CN(C)CCCNc1ncnc2c1cnn2-c1ccccc1	7	-8	-12	-10	-2
COC(=O)CN(c1cc(Cl)ccc1OC)S(=O)(=O)c1ccc(C)cc1	9	-2	0	-20	0
CCOc1ccc(-c2c[n+]3c(n2-c2ccccc2)CCCCC3)cc1	12	-10	-2	-8	2
CCn1ncc(Br)c1C(=O)Nc1cc([N+](=O)[O-])ccc1C	23	54*	3	-18	19
O=C(NCc1cccs1)C1CCC(CNS(=O)(=O)c2cccc3nsnc23)CC1 (stereo not given)	8	2	52*	-5	2
Cc1cc(C(=O)Cn2nc(C(=O)O)c3ccccc3c2=O)c(C)n1-c1cccc(C(F)(F)F)c1	24	17	24	-8	72*
COc1cccc(/C=N/NC(=O)CNC(=O)c2ccc(S(=O)(=O)N3CCCC3)cc2)c1OC	5	-32	-6	-29	-9
CC(c1ccccc1)n1c(-c2ccncc2)n[nH]c1=S (stereo not given)	4	4	-16	-18	-7
O=c1oc(-c2cccnc2)nc2ccccc12	-3	82*	9	-24	3
CCN(CC)C(=S)Nc1ccc(OC)cc1	7	-6	-30	-31	0
Cc1cccc(OCC(=O)N/N=C/c2ccccc2C(=O)O)c1	26	34	42*	-3	43*
Cc1nc(/N=C\N(C)C)sc1C(=O)Nc1ccccc1	14	25	48*	-20	11
CC(=O)Nc1ccc(-n2nnnc2SCC(=O)Nc2cccc(NC(=O)c3ccco3)c2)cc1	5	-2	6	-18	-1
O=C(CSc1nc2nc[nH]c2c(=O)[nH]1)NC1CCCCC1	-2	46*	-20	-14	-11
CC(=O)Nc1cc2c(cc1C(=O)c1ccccc1)OCCO2	9	34	49*	-14	4
CC(=O)N/C(=C\c1ccccc1)C(=O)OCC(=O)N(C)C1CCCCC1	18	10	44*	-17	5
Cc1ccc(C)c(N2CCN(C(=O)CN(C)S(=O)(=O)c3ccc4c(c3)CCC(=O)N4)CC2)c1	-4	-2	53*	-24	-10
COc1ccccc1N1CCN(C2CCN(C(=O)COc3ccccc3)CC2)CC1	/	-8	-2	-16	-5
COc1ccc(NC(=O)c2oc3ccc(S(=O)(=O)N4CCC5(CC4)OCCO5)cc3c2C)cc1	15	8	100*	2	11
Cc1ccc(Sc2cc(Cl)nc(N)n2)cc1	20	23	77*	-12	10
N#Cc1c(/N=C/c2ccco2)sc2c1CCC2	9	104*	19	-11	13
COc1nc(C)ccc1-c1noc(-c2ccccn2)n1	12	0	-11	28*	3

Assay outcomes from PubChem BioAssay.
